One may read the inhibition as the relative decrease from the control value, in per cent.

Structures are written as SMILES.

Experimental findings from ChEMBL document CHEMBL5653631, “A Potent and Selective ULK1 Inhibitor Suppresses Autophagy and Sensitizes Cancer Cells to Nutrient Stress” (iScience, 2018) are described below.

For assay [1], the target named is Calcium/calmodulin-dependent protein kinase type 1B (Homo sapiens) (UniProt Q6P2M8). The assay is described as follows: Inhibition of human recombinant CaMK1b at 40 nM in presence of ATP by radiometric assay relative to control.
Chain of Calcium/calmodulin-dependent protein kinase type 1B (Homo sapiens) (Q6P2M8 whole entry): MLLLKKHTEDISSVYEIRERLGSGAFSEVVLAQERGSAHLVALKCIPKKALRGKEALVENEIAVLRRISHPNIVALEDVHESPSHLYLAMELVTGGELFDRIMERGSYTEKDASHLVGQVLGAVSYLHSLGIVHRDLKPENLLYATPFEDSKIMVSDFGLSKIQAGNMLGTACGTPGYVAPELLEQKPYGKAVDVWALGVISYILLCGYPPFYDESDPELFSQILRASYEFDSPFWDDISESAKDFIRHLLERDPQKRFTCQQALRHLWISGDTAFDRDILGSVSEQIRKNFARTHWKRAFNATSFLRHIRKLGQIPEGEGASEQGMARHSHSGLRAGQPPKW
Assay [2] addresses Serine/threonine-protein kinase 10 (Homo sapiens) (UniProt O94804). The assay is described as follows: Inhibition of human recombinant LOK at 40 nM in presence of ATP by radiometric assay relative to control.
Assay [3] has as its target T1, Beta-adrenergic receptor kinase 1 (Homo sapiens) (UniProt P25098).
T1 sequence (whole entry): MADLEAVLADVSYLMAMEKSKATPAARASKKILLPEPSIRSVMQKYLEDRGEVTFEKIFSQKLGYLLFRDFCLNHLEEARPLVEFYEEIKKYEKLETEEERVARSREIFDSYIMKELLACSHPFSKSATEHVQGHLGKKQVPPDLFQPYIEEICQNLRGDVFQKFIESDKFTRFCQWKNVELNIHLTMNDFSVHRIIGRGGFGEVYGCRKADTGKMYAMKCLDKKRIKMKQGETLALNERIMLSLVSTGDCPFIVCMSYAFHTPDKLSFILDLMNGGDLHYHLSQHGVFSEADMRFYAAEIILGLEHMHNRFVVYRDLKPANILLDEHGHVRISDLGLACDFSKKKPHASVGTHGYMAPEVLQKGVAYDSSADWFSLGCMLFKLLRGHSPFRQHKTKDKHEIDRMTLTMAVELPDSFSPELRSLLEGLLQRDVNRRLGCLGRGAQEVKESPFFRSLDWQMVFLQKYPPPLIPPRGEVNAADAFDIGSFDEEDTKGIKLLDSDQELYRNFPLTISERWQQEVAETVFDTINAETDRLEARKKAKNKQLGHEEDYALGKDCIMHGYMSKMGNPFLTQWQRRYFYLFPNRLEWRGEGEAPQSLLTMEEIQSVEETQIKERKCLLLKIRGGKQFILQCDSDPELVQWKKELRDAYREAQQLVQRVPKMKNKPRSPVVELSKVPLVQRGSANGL
The assay is described as follows: Inhibition of human recombinant BARK1 at 40 nM related to control ULK1. The essentials:
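Radiometric activity assays in a panel of 327 human recombinant kinases, each run in duplicate at one inhibitor concentration. Activity remaining is expressed as percent of vehicle control, and percent inhibition is calculated as 100% minus percent activity remaining.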

The target in assay [4] is T2, Serine/threonine-protein kinase ICK (Homo sapiens) (UniProt Q9UPZ9).
T2 sequence (whole entry): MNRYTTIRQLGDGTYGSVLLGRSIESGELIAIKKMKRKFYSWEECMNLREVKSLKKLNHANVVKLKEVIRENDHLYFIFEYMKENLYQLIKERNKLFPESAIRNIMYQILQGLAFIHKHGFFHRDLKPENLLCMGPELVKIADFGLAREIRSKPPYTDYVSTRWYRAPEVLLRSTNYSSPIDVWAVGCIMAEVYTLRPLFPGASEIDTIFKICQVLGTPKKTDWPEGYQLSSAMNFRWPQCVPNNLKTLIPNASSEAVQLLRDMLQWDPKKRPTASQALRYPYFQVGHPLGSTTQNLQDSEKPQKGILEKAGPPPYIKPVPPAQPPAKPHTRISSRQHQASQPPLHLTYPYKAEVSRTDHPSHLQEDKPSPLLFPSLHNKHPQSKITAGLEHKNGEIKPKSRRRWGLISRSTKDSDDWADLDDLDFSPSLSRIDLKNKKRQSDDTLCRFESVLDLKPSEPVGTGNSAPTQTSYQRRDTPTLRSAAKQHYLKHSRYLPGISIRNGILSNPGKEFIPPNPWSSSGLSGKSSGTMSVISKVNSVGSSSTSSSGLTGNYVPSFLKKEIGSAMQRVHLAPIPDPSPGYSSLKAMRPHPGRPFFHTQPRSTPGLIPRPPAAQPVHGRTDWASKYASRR
As to the kind of experiment: Inhibition of human recombinant ICK at 40 nM in presence of ATP by radiometric assay relative to control.

Assay [5] addresses Misshapen-like kinase 1 (Homo sapiens) (UniProt Q8N4C8). As to the kind of experiment: Inhibition of human recombinant MINK at 500 nM in presence of ATP by radiometric assay relative to control.
Assay [6] has as its target T3, Serine/threonine-protein kinase D3 (Homo sapiens) (UniProt O94806).
T3 sequence (whole entry): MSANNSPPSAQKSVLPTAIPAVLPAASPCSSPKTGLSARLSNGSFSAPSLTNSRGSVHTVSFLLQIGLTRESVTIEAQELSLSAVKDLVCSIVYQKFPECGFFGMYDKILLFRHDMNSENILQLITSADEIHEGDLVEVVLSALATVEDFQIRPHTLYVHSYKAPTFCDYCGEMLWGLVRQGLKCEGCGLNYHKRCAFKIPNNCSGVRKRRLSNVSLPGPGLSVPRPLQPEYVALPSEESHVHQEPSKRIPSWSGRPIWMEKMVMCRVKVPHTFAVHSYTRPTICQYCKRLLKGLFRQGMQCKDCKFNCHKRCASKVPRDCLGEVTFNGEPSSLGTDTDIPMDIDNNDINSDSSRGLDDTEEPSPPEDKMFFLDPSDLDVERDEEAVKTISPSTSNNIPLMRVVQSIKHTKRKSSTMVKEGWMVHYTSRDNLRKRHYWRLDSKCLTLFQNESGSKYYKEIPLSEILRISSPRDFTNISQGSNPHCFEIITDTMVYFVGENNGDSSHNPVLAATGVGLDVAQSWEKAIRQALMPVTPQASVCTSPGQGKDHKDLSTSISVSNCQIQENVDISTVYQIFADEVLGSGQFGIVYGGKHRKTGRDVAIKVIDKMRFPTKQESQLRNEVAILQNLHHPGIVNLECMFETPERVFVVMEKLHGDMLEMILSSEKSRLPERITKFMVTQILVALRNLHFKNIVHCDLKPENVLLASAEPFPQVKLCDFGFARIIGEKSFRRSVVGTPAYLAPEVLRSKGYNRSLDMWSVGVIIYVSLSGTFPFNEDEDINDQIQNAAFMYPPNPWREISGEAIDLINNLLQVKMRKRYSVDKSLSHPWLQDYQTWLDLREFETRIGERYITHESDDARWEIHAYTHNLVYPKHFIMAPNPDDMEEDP
The assay is described as follows: Inhibition of human recombinant PKD3 at 500 nM related to control ULK1.

In assay [7] the target is Mitogen-activated protein kinase kinase kinase 9 (Homo sapiens) (UniProt P80192). The assay is described as follows: Inhibition of human recombinant MLK1 at 500 nM related to control ULK1.
Chain of Mitogen-activated protein kinase kinase kinase 9 (Homo sapiens) (P80192 whole entry, looked up): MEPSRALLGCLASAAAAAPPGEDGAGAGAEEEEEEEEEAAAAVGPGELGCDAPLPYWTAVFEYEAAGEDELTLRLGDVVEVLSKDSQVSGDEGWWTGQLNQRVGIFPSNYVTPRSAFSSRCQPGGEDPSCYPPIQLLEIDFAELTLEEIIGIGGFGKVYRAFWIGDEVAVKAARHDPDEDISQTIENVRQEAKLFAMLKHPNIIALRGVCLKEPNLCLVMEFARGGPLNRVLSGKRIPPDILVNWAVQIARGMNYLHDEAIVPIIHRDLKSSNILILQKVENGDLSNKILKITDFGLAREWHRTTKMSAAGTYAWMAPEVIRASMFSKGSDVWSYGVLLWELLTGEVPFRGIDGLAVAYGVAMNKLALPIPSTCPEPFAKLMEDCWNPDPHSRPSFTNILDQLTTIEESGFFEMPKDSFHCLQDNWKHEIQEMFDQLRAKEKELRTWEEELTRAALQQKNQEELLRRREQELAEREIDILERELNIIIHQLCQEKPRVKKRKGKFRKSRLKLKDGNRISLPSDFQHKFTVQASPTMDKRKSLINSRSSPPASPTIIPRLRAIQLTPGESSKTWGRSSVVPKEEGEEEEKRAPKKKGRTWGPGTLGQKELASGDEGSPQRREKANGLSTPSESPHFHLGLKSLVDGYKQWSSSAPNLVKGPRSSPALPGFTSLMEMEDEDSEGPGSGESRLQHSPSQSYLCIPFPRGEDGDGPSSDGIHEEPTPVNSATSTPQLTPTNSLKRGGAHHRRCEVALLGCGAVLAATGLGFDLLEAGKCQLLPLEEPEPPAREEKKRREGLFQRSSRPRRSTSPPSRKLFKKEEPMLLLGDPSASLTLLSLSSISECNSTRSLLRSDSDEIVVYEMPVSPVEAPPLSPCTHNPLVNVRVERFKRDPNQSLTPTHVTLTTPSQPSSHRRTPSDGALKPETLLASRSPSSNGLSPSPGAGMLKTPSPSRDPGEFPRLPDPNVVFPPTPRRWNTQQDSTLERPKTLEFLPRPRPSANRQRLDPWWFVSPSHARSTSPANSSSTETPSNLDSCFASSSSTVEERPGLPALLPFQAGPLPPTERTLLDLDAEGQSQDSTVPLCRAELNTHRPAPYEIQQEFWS
For assay [8], the target named is Tyrosine-protein kinase JAK1 (Homo sapiens) (UniProt P23458). As to the kind of experiment: Inhibition of human recombinant JAK1 at 15 nM related to control ULK1.
Chain of Tyrosine-protein kinase JAK1 (Homo sapiens) (P23458 whole entry): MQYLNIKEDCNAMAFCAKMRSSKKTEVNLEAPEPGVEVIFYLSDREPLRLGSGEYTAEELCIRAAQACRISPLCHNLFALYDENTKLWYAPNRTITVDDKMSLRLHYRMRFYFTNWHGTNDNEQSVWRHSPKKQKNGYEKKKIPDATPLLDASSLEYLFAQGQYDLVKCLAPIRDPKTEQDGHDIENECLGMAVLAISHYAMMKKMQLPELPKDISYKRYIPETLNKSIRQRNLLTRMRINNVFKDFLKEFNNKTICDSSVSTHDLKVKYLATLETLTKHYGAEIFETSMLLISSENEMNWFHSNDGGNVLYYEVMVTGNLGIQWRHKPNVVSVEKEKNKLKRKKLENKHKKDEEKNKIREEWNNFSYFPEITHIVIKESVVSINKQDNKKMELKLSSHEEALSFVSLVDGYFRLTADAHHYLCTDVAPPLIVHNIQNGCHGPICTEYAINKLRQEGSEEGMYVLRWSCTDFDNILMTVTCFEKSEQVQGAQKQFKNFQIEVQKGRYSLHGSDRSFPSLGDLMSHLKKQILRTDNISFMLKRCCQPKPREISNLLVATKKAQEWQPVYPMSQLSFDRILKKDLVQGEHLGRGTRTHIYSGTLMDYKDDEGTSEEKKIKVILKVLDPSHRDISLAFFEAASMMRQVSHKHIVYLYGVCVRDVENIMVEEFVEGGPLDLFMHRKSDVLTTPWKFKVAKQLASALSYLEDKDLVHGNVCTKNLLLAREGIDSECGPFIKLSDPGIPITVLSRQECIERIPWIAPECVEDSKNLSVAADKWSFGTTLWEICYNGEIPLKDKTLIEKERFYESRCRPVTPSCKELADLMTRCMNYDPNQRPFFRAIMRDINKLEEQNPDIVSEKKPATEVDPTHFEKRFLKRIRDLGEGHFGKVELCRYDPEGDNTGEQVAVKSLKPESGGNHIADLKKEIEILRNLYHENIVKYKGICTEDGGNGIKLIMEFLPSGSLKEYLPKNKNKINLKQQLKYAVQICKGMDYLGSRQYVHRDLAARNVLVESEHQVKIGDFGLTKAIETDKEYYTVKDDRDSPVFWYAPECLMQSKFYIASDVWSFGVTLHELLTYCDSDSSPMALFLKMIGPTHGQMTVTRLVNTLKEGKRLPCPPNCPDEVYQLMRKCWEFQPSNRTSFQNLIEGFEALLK
Assay [9] addresses Mitogen-activated protein kinase 14 (Homo sapiens) (UniProt Q16539). The assay is described as follows: Inhibition of human recombinant p38alpha at 15 nM in presence of ATP by radiometric assay relative to control.
Assay [10] concerns the target ALK tyrosine kinase receptor (Homo sapiens) (UniProt Q9UM73). As to the kind of experiment: Inhibition of human recombinant ALK at 15 nM related to control ULK1.
Assay [11] deals with Serine/threonine-protein kinase 10 (Homo sapiens) (UniProt O94804). The assay is described as follows: Inhibition of human recombinant LOK at 15 nM related to control ULK1.
Chain of Serine/threonine-protein kinase 10 (Homo sapiens) (O94804 whole entry, looked up): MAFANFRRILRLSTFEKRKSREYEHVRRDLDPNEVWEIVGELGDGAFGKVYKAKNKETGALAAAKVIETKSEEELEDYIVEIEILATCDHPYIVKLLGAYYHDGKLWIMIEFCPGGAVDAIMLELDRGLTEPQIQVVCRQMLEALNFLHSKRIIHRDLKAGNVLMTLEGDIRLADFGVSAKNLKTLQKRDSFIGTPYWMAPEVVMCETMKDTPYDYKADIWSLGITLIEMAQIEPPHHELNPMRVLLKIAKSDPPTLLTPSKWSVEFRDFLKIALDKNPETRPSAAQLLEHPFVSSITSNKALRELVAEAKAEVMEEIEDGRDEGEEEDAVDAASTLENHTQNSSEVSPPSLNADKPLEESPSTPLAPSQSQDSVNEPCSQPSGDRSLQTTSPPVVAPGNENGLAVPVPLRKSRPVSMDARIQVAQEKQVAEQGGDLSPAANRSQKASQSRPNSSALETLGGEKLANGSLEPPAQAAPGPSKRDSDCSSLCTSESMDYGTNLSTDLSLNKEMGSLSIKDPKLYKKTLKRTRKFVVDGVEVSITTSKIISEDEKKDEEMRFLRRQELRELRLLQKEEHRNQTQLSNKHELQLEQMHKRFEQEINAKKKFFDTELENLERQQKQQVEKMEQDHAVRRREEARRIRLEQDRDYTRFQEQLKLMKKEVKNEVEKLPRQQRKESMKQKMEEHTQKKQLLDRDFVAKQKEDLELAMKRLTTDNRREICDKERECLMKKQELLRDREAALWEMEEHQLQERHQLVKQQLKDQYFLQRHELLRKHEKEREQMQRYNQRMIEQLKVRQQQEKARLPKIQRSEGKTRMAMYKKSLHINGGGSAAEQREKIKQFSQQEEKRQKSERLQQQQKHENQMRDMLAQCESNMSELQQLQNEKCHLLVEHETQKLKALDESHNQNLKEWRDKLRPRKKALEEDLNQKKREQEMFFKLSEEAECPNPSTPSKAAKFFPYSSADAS

Chain of Misshapen-like kinase 1 (Homo sapiens) (Q8N4C8 whole entry, looked up): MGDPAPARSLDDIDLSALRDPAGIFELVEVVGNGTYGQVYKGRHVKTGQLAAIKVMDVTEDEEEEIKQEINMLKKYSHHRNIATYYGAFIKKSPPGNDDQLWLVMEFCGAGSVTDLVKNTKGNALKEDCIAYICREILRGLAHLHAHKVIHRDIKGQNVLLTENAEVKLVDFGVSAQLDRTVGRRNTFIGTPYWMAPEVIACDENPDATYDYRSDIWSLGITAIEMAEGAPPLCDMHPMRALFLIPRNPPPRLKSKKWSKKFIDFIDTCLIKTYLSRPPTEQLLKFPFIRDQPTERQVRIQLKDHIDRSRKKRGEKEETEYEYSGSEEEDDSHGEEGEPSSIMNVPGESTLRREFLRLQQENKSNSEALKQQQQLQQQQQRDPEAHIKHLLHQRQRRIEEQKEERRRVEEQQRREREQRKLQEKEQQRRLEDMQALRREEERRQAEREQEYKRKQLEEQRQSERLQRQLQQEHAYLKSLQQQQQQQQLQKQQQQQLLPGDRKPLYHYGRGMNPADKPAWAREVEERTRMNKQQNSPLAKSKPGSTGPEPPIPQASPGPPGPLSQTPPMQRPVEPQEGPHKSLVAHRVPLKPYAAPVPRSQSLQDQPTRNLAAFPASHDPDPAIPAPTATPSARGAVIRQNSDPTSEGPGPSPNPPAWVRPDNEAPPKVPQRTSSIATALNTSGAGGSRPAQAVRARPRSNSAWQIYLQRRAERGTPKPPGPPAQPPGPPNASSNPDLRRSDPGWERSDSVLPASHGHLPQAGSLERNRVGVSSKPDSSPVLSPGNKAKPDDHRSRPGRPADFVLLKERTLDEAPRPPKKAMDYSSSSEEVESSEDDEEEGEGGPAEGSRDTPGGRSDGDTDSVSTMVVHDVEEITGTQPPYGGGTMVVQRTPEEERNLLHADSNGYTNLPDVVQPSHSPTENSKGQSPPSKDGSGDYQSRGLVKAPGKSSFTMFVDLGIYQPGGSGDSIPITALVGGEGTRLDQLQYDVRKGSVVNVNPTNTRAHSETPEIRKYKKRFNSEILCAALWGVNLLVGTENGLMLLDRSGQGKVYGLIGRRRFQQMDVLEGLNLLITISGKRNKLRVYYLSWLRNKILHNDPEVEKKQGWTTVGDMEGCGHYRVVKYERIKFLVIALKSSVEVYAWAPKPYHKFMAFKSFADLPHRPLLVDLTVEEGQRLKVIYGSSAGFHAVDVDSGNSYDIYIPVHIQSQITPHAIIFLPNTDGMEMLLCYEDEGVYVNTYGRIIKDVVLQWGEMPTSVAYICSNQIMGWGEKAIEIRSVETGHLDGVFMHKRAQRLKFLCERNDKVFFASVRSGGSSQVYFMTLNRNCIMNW

As for `O=C(N[C@@H](C1CC1)C(F)(F)F)c1cc(-c2cnn3cc(-c4ccc(F)cc4)cnc23)cs1`, the inhibition in assay [1], in [2] and in assay [4] was 0% in each case. Also, the fold change (FC) in assay [3] was 0.04.

Regarding `CNC(=O)c1ccccc1Oc1nc(Nc2cc(OC)c(OC)c(OC)c2)ncc1Br`, the inhibition in [5] was found to be 4%. For the same compound, the fold change (FC) in [6] is 0; in [7], 1.18.

As to `CC(C)[C@H](NC(=O)c1cc(-c2cnn3cc(-c4ccc(OCCN5CCCCC5)cc4)cnc23)cs1)C(F)(F)F`, the fold change (FC) in [8], in assay [10] and in [11] was 0 each time. Also, the inhibition in assay [9] came out at 5%.
